From ChEMBL document CHEMBL2321841, “Structure-based drug design and potent anti-cancer activity of tricyclic 5:7:5-fused diimidazo[4,5-d:4',5'-f][1,3]diazepines” (Bioorg Med Chem, 2013)

Assays:
[1] = tested on: A549; assay: Cytotoxicity against human A549 cells after 72 hrs by WST1 assay; format: functional, cell-based; details: A549, 72 h
Outline: (§1)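 Cells were seeded the day before dosing at 0.5–1.7 × 10^3 cells/well in RPMI + 10% FBS. Compounds were dissolved in DMSO (stocks 100–200 mM) and tested at nine concentrations from 100 μM to 5 nM, in 4 replicates per dilution, with experiments repeated 1x or 2x. Exposure was 72 h at 37°C, 5% CO2, against a DMSO vehicle control. WST-1 was then added for 4 h and absorbance read at 450–690 nm.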

[2] = tested on: MCF7; assay: Cytotoxicity against human MCF7 cells after 72 hrs by WST1 assay; format: functional, cell-based; details: MCF7, 72 h; outline: as §1
[3] = tested on: MDA-MB-231; assay: Growth inhibition of human MDA-MB-231 cells at 100 uM after 72 hrs by WST1 assay; format: functional; details: MDA-MB-231, 72 h, read-out: GI
Outline: (§2)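 The highest concentration, 100 μM, comes from a nine-point series (100 μM to 5 nM) of DMSO-dissolved compound. Cells were seeded the day before at 0.5–1.7 × 10^3 cells/well in RPMI + 10% FBS, with 4 replicates per dilution. Exposure was 72 h at 37°C, 5% CO2, against a DMSO vehicle control. WST-1 was added for 4 h and absorbance read at 450–690 nm. Growth inhibition by ≤75% was scored as not effective.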

[4] = tested on: PC-3; assay: Growth inhibition of human PC3 cells at 100 uM after 72 hrs by WST1 assay; format: functional; details: PC-3, 72 h, read-out: GI; outline: as §2
[5] = tested on: A549; assay: Growth inhibition of human A549 cells at 100 uM after 72 hrs by WST1 assay; format: functional; details: A549, 72 h, read-out: GI; outline: as §2
[6] = tested on: MCF7; assay: Growth inhibition of human MCF7 cells at 100 uM after 72 hrs by WST1 assay; format: functional; details: MCF7, 72 h, read-out: GI; outline: as §2
[7] = tested on: OVCAR-3; assay: Growth inhibition of human OVCAR3 cells at 100 uM after 72 hrs by WST1 assay; format: functional; details: OVCAR-3, 72 h, read-out: GI; outline: as §2
[8] = Growth inhibition of human H460 cells at 100 uM after 72 hrs by WST1 assay; format: functional; details: NCI-H460, 72 h, read-out: GI; outline: as §2
[9] = Cytotoxicity against human H460 cells after 72 hrs by WST1 assay; format: functional, cell-based; details: NCI-H460, 72 h; outline: as §1
[10] = tested on: PC-3; assay: Cytotoxicity against human PC3 cells after 72 hrs by WST1 assay; format: functional, cell-based; details: PC-3, 72 h; outline: as §1
[11] = tested on: MDA-MB-231; assay: Cytotoxicity against human MDA-MB-231 cells after 72 hrs by WST1 assay; format: functional, cell-based; details: MDA-MB-231, 72 h; outline: as §1
[12] = tested on: OVCAR-3; assay: Cytotoxicity against human OVCAR3 cells after 72 hrs by WST1 assay; format: functional, cell-based; details: OVCAR-3, 72 h; outline: as §1

Row | Compound | IC50 [1] | IC50 [2] | inhibition of growth at 100 µM [3] | inhibition of growth at 100 µM [4] | inhibition of growth at 100 µM [5] | inhibition of growth at 100 µM [6] | inhibition of growth at 100 µM [7] | inhibition of growth at 100 µM [8] | IC50 [9] | IC50 [10] | IC50 [11] | IC50 [12]
1 | COc1ccc(Cn2cnc3c4nc(=O)n(Cc5ccc(F)cc5)c-4ncnc32)cc1 | 1.65 µM | 4.05 µM |  |  |  |  |  |  |  |  |  | 
2 | COc1ccc(Cn2cnc3c4nc(=O)n(CCN5CCOCC5)c-4ncnc32)cc1 |  |  | ≤ 75% | ≤ 75% | ≤ 75% | ≤ 75% | ≤ 75% | ≤ 75% |  |  |  | 
3 | COc1ccc(Cn2c3ncnc4c(ncn4Cc4ccc(F)cc4)c-3nc2=O)cc1 | 4.4 µM | 5.87 µM |  |  |  |  | ≤ 75% |  | 5.06 µM | 7.67 µM | 5.33 µM | 
4 | COc1ccc(Cn2cnc3c4nc(=O)n(CCCl)c-4ncnc32)cc1 | 8.63 µM |  | ≤ 75% |  |  | ≤ 75% | ≤ 75% |  | 7.9 µM | 9.33 µM |  | 
5 | COc1ccc(Cn2cnc3c4nc(=O)n(Cc5ccc(O)cc5)c-4ncnc32)cc1 | 4.21 µM | 6.58 µM |  |  |  |  |  |  | 4.68 µM | 5.12 µM | 3.15 µM | 4.36 µM
6 | COc1ccc(Cn2c3nc(CCCC(=O)O)nc4c(ncn4Cc4ccc(OC)cc4)c-3nc2=O)cc1 |  |  | ≤ 75% | ≤ 75% | ≤ 75% | ≤ 75% | ≤ 75% | ≤ 75% |  |  |  | 
7 | COc1ccc(Cn2cnc3c4nc(=O)n(CCN5CCCCC5)c-4ncnc32)cc1 |  |  | ≤ 75% | ≤ 75% | ≤ 75% | ≤ 75% | ≤ 75% | ≤ 75% |  |  |  | 
8 | CCOC(=O)Cn1c2ncnc3c(ncn3Cc3ccc(OC)cc3)c-2nc1=O | 33.5 µM |  |  | ≤ 75% |  | ≤ 75% | ≤ 75% |  | 34.5 µM |  | 37 µM | 
9 | COc1ccc(Cn2cnc3c4nc(=O)n(Cc5ccc(Cl)cc5)c-4ncnc32)cc1 | 0.78 µM | 2.38 µM |  |  |  |  |  |  | 0.85 µM | 0.92 µM | 0.97 µM | 0.88 µM
10 | COc1ccc(Cn2c3nc(-c4ccc(C)cc4)nc4c(ncn4Cc4ccc(OC)cc4)c-3nc2=O)cc1 |  |  | ≤ 75% | ≤ 75% | ≤ 75% | ≤ 75% | ≤ 75% | ≤ 75% |  |  |  | 
11 | COc1ccc(Cn2cnc3c4nc(=O)n(Cc5cccc(Br)c5)c-4ncnc32)cc1 | 1.37 µM | 1.85 µM |  |  |  |  |  |  | 1.17 µM | 2.57 µM | 1.53 µM | 1.54 µM
12 | COc1ccc(Cn2cnc3c4nc(=O)n(Cc5cccc(OC)c5)c-4ncnc32)cc1 |  |  |  |  |  |  |  |  | 1.55 µM | 5.15 µM |  | 2.5 µM
13 | COCCOc1ccc(Cn2c3ncnc4c(ncn4Cc4ccc(OC)cc4)c-3nc2=O)cc1 | 4.89 µM | 14.8 µM |  |  |  |  |  |  | 5.14 µM | 6.7 µM | 5.61 µM | 5.45 µM
14 | COc1ccc(Cn2cnc3c4nc(=O)n(Cc5cccc(C(F)(F)F)c5)c-4ncnc32)cc1 | 3.19 µM | 4.31 µM |  |  |  |  |  |  | 3.1 µM | 8.3 µM | 4.61 µM | 3.68 µM
15 | COc1ccc(Cn2cnc3c4nc(=O)n(Cc5ccc(OCCO)cc5)c-4ncnc32)cc1 | 12.3 µM | 27.2 µM |  |  |  |  |  |  | 10.9 µM | 19.7 µM | 10.6 µM | 13.2 µM
16 | COc1ccc(Cn2cnc3c4nc(=O)n(Cc5ccc(N(C)C)cc5)c-4ncnc32)cc1 | 8.81 µM | 15.1 µM |  |  |  |  |  |  | 8.44 µM | 202 µM | 8.82 µM | 9.43 µM
17 | COc1ccc(Cn2c3ncnc4c(ncn4Cc4ccc(OC)cc4)c-3nc2=O)cc1 | 2.56 µM | 7.59 µM |  |  |  |  |  |  | 2.87 µM | 4.9 µM |  | 
